Results on two molecules are retold here after publication PMC8828683 (Stem Cell Reports, 2022).

Assay type in all cases: cell-based, human
Experiment [1] relates to H108 fibroblasts. As to the kind of experiment: Immunoblotting of total cell extracts. The conditions noted are these: H108 fibroblasts; 2.5 μM WX8 or 2 μM Adriamycin 24 h. In a few lines: (§1)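 Cells were cultured with 2.5 μM test compound for up to 96 h, and attached plus unattached cells were pooled. Whole-cell RIPA lysates were run on 4–12% Bis-Tris gels, transferred to nitrocellulose and blocked in 5% milk/TBS. Primary antibodies went on overnight at 4°C, followed by infrared secondary antibodies and imager quantitation. Each blot carried untreated U2OS as a shared standard, with Ponceau-S histones for normalization and lighter exposures for quantitation. Adriamycin for 24 h (NTERA-2 1 μM, H108 2 μM) served as a DNA-break control.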

Experiment [2] deals with NTERA-2 ECCs. As to the kind of experiment: Immunoblotting of total cell extracts. The conditions noted are these: NTERA-2, 1 μM Adriamycin, 24 h. The gist of the method:
as §1
Background: A western blot detects proteins with antibodies after separation by electrophoresis.

In experiment [3] the test system is NTERA-2 ECC. As to the kind of experiment: Live cells / PCD by FACS of nonpermeabilized cells stained with annexin-V and PI. The gist of the method: (§2)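 Cells were seeded so that vehicle wells stayed subconfluent, then treated with a range of test compound concentrations for 4 days. Without permeabilization, they were stained with annexin-V-FITC and propidium iodide and analysed by flow cytometry. Double-negative cells (Q3) were scored as live and Q1+Q2 as programmed death. Vehicle was set to 100% viable and 0% dead. Results are the mean of three independent assays with SEM; group averages and ratios are derived from the IC50s.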

The test system of experiment [4] is HFF-1 normal skin fibroblast. Described as above. The conditions noted are these: Homo sapiens, HFF-1, read-out: IC50 Live Cells. The gist of the method: as §2
Experiment [5] has as its system NTERA-2 ECC. The experiment in a line: Cells with <2N DNA by FACS of permeabilized cells stained with PI. The conditions noted are these: Homo sapiens, NTERA2, read-out: IC50 DNA (50% of cells with <2N DNA). In a few lines: (§3)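 Cells were exposed to a range of test compound concentrations alongside vehicle (DMSO) controls. They were then permeabilized, stained with propidium iodide, and DNA content was read by flow cytometry. IC50 is the concentration at which 50% of cells hold <2N DNA, from 3 independent repetitions with SEM. Line averages and differentiated/pluripotent ratios are derived from these IC50s. NTERA-2 was also run as a time course at 5 μM, normalized to vehicle at each time point.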
(In general: In flow cytometry, cells or beads pass a laser one at a time.)

Experiment [6] concerns HFF-1 normal skin fibroblast. The description is as above. The conditions noted are these: Homo sapiens, HFF-1, read-out: IC50 DNA (50% of cells with <2N DNA). The gist of the method: as §3

As for `COc1cccc2c1C(=O)c1c(O)c3c(c(O)c1C2=O)C[C@@](O)(C(=O)CO)C[C@@H]3O[C@H]1C[C@H](N)[C@H](O)[C@H](C)O1` [Adriamycin, doxorubicin], in experiment [1], the CASP3 cleavage result is “Neither WX8 nor Adriamycin induced cleavage” and the PARP cleavage entry was “Neither WX8 nor Adriamycin induced cleavage”. In experiment [2], this molecule had a CASP3 cleaved above 90%.

For `Cc1cccc(/C=N/Nc2cc(N3CCOCC3)nc(OCCc3ccccn3)n2)c1` [Apilimod], the IC50 was 200 nM in experiment [3] (Homo sapiens, NTERA2, 96 h, read-out: IC50 Live Cells); above 10000 nM in experiment [4]; 400 nM in experiment [5]; above 10000 nM in experiment [6]. The “Effectiveness relative to WX8” value in experiment [3] (NTERA-2 cells) is on record as “about 10 times”.

A word on the IC50: it is the concentration that inhibits the measured activity by half.
